Measured values pooled from the literature.
Each line is one published result; the experiments were not run side by side.
Target: BMP-2-inducible protein kinase (BMP2K, Homo sapiens, UniProt Q9NSY1)

SMILES | assay | setting | measurement | value
Cn1c2c(Cl)c(Cl)ccc2c2cc[nH]c(=O)c21 | thermal stability, DSF | 10 µM | ΔTm | > 8 °C
Cc1ccc(C(=O)Nc2ccc(CN3CCN(C)CC3)c(C(F)(F)F)c2)cc1C#Cc1cnc2cccnn12 | enzyme activity, inhibitor | 23.5 nM | remaining activity | 95%
NS(=O)(=O)c1ccc(CNc2ccnc(Nc3cccc(CN4CCOCC4)c3)n2)cc1 | enzyme activity, inhibitor, radiometric | 1 µM | remaining activity | 51%
Nc1ncnc2occ(-c3ccc(NC(=O)Nc4cc(C(F)(F)F)ccc4F)cc3)c12 | cell-free assay, inhibitor | 20 µM | remaining signal | 59%
CN1CCc2cc(Nc3ncc(C4CC4)c(NCCCNC(=O)C4CCC4)n3)ccc2C1 | enzyme activity, inhibitor, radiometric | 1 µM | remaining activity | 3%
Cn1nc(C(=O)NCc2ccc(C(=O)O)cc2)cc1-c1ccc2[nH]ccc2c1 | cell-free assay, competition with immobilised ligand | 0.1 µM | remaining binding | 82%
CN(CCCC(F)(F)F)c1nccc(-c2cnn3ncccc23)n1 | binding | 1 µM | remaining binding | 100%
N#CC1(c2ccccn2)CCN(Cc2cc(C(=O)N3CCCC3)c(=O)n3ccccc23)CC1 | cell-free assay, competition with immobilised ligand | 1 µM | remaining binding | 92%
Cc1nn(CC(F)(F)F)cc1Nc1ncc(C2CC2)c(NCc2ccc(S(N)(=O)=O)cc2)n1 | enzyme activity, inhibitor, radiometric | 1 µM | remaining activity | 94%
Cc1ccc(C(=O)NCc2ccsc2)cc1C#Cc1cn(C(C)C)c2ncnc(N)c12 | enzyme activity, inhibitor | 1 µM | activity vs control | 128%
